Laboratory results reported in ChEMBL document CHEMBL3826936, “Alkyne-substituted diminazene as G-quadruplex binders with anticancer activities” (Eur J Med Chem, 2016).
Calls of active or inactive are those of the source. The calls are words filed in the database; no cut-off is given here.

Legend:
[1] = Binding affinity to 5'-FAM/3'-TAMRA labeled c-kit2 26-mer G-quadruplex DNA (unknown origin) assessed as change in melting temperature at 4 uM after 12 hrs by TR-FRET assay
Procedure, shortened: (§1)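 Dual-labeled FAM/TAMRA oligos diluted to 800 nM in 60 mM potassium cacodylate (pH 7.2), annealed 10 min at 85 °C and cooled to room temperature. Mixed 1:1 with ligand at […] in the same buffer. Equilibrated at least 12 h at 4 °C. ΔT1/2 taken as melting temperature with minus without ligand, in triplicate, averaged.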

[2] = Binding affinity to 5'-FAM/3'-TAMRA labeled F21T 21-mer G-quadruplex DNA (unknown origin) assessed as change in melting temperature at 4 uM after 12 hrs by TR-FRET assay; procedure, shortened: as §1
[3] = Antiproliferative activity against human bone marrow cells assessed as cell viability at 20 uM after 72 hrs by WST-1 assay relative to control; format: cell-based; conditions: read-out: Activity
Procedure, shortened: (§2)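 Cells seeded in 96-well plates the afternoon before treatment, at numbers keeping them in log-phase growth; about 18 h later, compounds semi-serially diluted in DMSO then growth medium and added. Incubation 72 h, then WST-1 added and plates read after 4 more hours at 37 °C. GI50 derived from curve fits; viability expressed relative to DMSO control.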

[4] = Binding affinity to 5'-FAM/3'-TAMRA labeled 26-mer duplex DNA (unknown origin) assessed as change in melting temperature at 4 uM after 12 hrs by TR-FRET assay
[5] = Binding affinity to c-MYC2345 G-quadruplex DNA (unknown origin) at 150 uM incubated for 2 hrs by 1H NMR method
[6] = Antiproliferative activity against human MCR5A cells assessed as cell viability at 20 uM after 72 hrs by WST-1 assay relative to control; format: cell-based; conditions: read-out: Activity; procedure, shortened: as §2
[7] = Binding affinity to c-kit1 22-mer G-quadruplex DNA (unknown origin) at 150 uM incubated for 2 hrs by 1H NMR method
[8] = Binding affinity to 8-bp AT rich duplex DNA (unknown origin) at 150 uM incubated for 2 hrs by 1H NMR method
[9] = biological target: Telomerase reverse transcriptase (Homo sapiens) (UniProt O14746); assay: Inhibition of telomerase activity in human MDA-MB-231 cells using amplifour TS primer at 12.4 uM preincubated for 48 hrs followed by primer addition measured after 30 mins by fluorescence plate reader analysis relative to control; format: cell-based
Telomerase reverse transcriptase (Homo sapiens), sequence (O14746 whole entry): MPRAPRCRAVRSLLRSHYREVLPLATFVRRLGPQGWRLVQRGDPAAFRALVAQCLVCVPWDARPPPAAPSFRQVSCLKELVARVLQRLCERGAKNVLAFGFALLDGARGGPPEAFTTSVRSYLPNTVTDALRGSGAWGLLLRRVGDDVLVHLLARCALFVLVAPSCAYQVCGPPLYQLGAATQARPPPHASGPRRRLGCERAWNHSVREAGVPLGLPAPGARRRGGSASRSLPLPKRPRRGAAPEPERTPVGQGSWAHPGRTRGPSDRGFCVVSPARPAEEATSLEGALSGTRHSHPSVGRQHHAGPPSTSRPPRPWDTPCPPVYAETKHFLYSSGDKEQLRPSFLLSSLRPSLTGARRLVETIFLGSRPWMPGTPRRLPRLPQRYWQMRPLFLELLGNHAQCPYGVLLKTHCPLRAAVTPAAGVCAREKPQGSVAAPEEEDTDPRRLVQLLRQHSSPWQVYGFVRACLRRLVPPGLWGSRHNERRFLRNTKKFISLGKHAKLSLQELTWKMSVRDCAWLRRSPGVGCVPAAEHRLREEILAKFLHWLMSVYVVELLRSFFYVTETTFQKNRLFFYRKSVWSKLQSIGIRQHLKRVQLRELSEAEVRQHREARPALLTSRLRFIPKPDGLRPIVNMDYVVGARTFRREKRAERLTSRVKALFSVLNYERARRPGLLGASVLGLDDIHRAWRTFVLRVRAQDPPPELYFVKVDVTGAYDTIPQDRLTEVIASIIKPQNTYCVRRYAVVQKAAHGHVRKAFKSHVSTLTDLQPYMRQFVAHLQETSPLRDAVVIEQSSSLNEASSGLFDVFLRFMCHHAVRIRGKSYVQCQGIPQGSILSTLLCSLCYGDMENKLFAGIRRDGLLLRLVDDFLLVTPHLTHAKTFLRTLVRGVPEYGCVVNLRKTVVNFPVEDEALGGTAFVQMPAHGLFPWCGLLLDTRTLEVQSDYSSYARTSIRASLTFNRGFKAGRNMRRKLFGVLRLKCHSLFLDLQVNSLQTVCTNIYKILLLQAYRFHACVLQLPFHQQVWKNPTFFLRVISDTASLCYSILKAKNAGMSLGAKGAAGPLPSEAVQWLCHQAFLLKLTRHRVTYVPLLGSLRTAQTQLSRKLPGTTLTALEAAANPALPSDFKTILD
Procedure, shortened: (§3)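 MDA-MB-231 seeded at 2 × 10^5 cells per T-25 flask the evening before, then treated with vehicle or compound for 48 or 72 h. Harvested cells lysed in CHAPS buffer with RNase inhibitor, 30 min on ice; supernatant kept after 12,000 × g spin. TRAPeze XL fluorescence assay used 1000 cell-equivalents, 30 min at 30 °C; TPG units from product/internal-standard ratio; inhibition relative to untreated cells.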

[10] = Stabilization of c-MYC template Pu27-13,14 mutant DNA (unknown origin) assessed as inhibition of Taq polymerase-mediated polymerization/extension of Pu27-13,14 mutant and Pu27rev oligomers at 100 uM preincubated for 6 hrs followed by Taq polymerase addition by PCR stop assay
[11] = Antiproliferative activity against human PC3 cells after 72 hrs by WST-1 assay; format: functional; conditions: PC-3, 72 h; procedure, shortened: as §2
[12] = Stabilization of c-MYC template Pu27 mutant DNA (unknown origin) assessed as inhibition of Taq polymerase-mediated polymerization/extension of Pu27 mutant and Pu27rev oligomers at 1 to 100 uM preincubated for 6 hrs followed by Taq polymerase addition by PCR stop assay
[13] = Binding affinity to 5'-FAM/3'-TAMRA labeled k-RAS21R 21-mer G-quadruplex DNA (unknown origin) assessed as change in melting temperature at 4 uM after 12 hrs by TR-FRET assay; procedure, shortened: as §1
[14] = tested on: MDA-MB-231; assay: Binding affinity to c-MYC G-quadruplex DNA in human MDA-MB-231 cells assessed as inhibition of c-MYC protein expression at 19.5 uM incubated for 6 hrs by Western blot analysis relative to control; format: cell-based
Procedure, shortened: (§4)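 MDA-MB-231 cells, grown in DMEM with 10% heat-inactivated FBS at 37 °C and 5% CO2, exposed for 6 or 24 h; DMSO vehicle as comparator. Cells harvested, PBS-washed, lysed in RIPA with protease inhibitors. Blots probed with c-MYC antibody (1:1000) and HRP anti-rabbit IgG (1:10,000), β-actin as loading control. Densitometry given as percent of vehicle at each time point.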

[15] = tested on: MDA-MB-231; assay: Binding affinity to c-MYC G-quadruplex DNA in human MDA-MB-231 cells assessed as inhibition of c-MYC protein expression at 19.5 uM incubated for 24 hrs by Western blot analysis relative to control; format: cell-based; procedure, shortened: as §4
[16] = Binding affinity to 5'-FAM/3'-TAMRA labeled c-MYC 22-mer G-quadruplex DNA (unknown origin) assessed as change in melting temperature at 4 uM after 12 hrs by TR-FRET assay; procedure, shortened: as §1
[17] = tested on: MDA-MB-231; assay: Antiproliferative activity against human MDA-MB-231 cells after 72 hrs by WST-1 assay; format: functional; conditions: MDA-MB-231, 72 h; procedure, shortened: as §2
[18] = Stabilization of c-MYC pu27 G-quadruplex DNA (unknown origin) assessed as inhibition of Taq polymerase-mediated polymerization/extension of Pu27 and Pu27rev oligomers at 100 uM preincubated for 6 hrs followed by Taq polymerase addition by PCR stop assay
[19] = Antiproliferative activity against human OVCAR3 cells after 72 hrs by WST-1 assay; format: functional; conditions: OVCAR-3, 72 h; procedure, shortened: as §2
[20] = Binding affinity to 5'-FAM/3'-TAMRA labeled c-MYC 22-mer G-quadruplex DNA (unknown origin) at 4 uM in presence of 26-mer duplex DNA by TR-FRET assay
[21] = biological target: Telomerase reverse transcriptase (Homo sapiens) (UniProt O14746); assay: Inhibition of telomerase activity in human MDA-MB-231 cells using amplifour TS primer at 12.4 uM preincubated for 72 hrs followed by primer addition measured after 30 mins by fluorescence plate reader analysis relative to control; format: cell-based; procedure, shortened: as §3
[22] = Binding affinity to 8-bp AT rich duplex DNA (unknown origin) by isothermal titration calorimetry
[23] = Stabilization of c-MYC template Pu27-13,14 mutant DNA (unknown origin) assessed as inhibition of Taq polymerase-mediated polymerization/extension of Pu27-13,14 mutant and Pu27rev oligomers at 25 uM preincubated for 6 hrs followed by Taq polymerase addition by PCR stop assay
[24] = Binding affinity to wild type Bcl2 27-mer G-quadruplex DNA (unknown origin) by isothermal titration calorimetry
[25] = Selectivity ratio of Kd for 8-bp AT rich duplex DNA (unknown origin) to Kd for wild type Bcl2 27-mer G-quadruplex DNA (unknown origin)
[26] = Stabilization of c-MYC template Pu27 mutant DNA (unknown origin) assessed as inhibition of Taq polymerase-mediated polymerization/extension of Pu27 mutant and Pu27rev oligomers at 1 to 25 uM preincubated for 6 hrs followed by Taq polymerase addition by PCR stop assay
[27] = Binding affinity to wild type c-MYC 24-mer G-quadruplex DNA (unknown origin) by isothermal titration calorimetry
[28] = Selectivity ratio of Kd for 8-bp AT rich duplex DNA (unknown origin) to Kd for wild type c-MYC 24-mer G-quadruplex DNA (unknown origin)
[29] = Antiproliferative activity against human PC3 cells assessed as cell viability at 20 uM after 72 hrs by WST-1 assay relative to control; format: functional; conditions: PC-3, 72 h, read-out: Activity; procedure, shortened: as §2
[30] = tested on: MDA-MB-231; assay: Antiproliferative activity against human MDA-MB-231 cells assessed as cell viability at 20 uM after 72 hrs by WST-1 assay relative to control; format: functional; conditions: MDA-MB-231, 72 h, read-out: Activity; procedure, shortened: as §2
[31] = Stabilization of c-MYC Pu27 G-quadruplex DNA (unknown origin) assessed as inhibition of Taq polymerase-mediated polymerization/extension of Pu27 and Pu27rev oligomers at 10 uM preincubated for 6 hrs followed by Taq polymerase addition by PCR stop assay
[32] = Antiproliferative activity against human MCR5A cells after 72 hrs by WST-1 assay; format: cell-based
Procedure, shortened: (§5)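 Cells seeded the afternoon before treatment at densities giving log-phase growth; about 18 h later compounds, semi-serially diluted in DMSO then growth medium, were added. After 72 h WST-1 was added, with a further 4 h at 37 °C before plate reading. GI50 values were calculated from the curves. NBM was grown in RPMI; MCR5A was handled per ATCC.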

[33] = tested on: MDA-MB-231; assay: Binding affinity to c-MYC G-quadruplex DNA in human MDA-MB-231 cells assessed as inhibition of c-MYC protein expression at 27.25 uM incubated for 6 hrs by Western blot analysis relative to control; format: cell-based; procedure, shortened: as §4
[34] = tested on: MDA-MB-231; assay: Binding affinity to c-MYC G-quadruplex DNA in human MDA-MB-231 cells assessed as inhibition of c-MYC protein expression at 27.25 uM incubated for 24 hrs by Western blot analysis relative to control; format: cell-based; procedure, shortened: as §4
[35] = tested on: MDA-MB-231; assay: Cytotoxicity against human MDA-MB-231 cells assessed as reduction in cell viability at 27.25 uM after 24 hrs by […]; conditions: mda-mb-231, 24 h
[36] = biological target: Telomerase reverse transcriptase (Homo sapiens) (UniProt O14746); assay: Inhibition of telomerase activity in human MDA-MB-231 cells using amplifour TS primer preincubated for 48 to 72 hrs followed by primer addition measured after 30 mins by fluorescence plate reader analysis relative to control; format: cell-based
Procedure, shortened: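 MDA-MB-231 cells, 2 × 10⁵ per T-25 flask, were treated the next morning with vehicle or compound at 0.5×, 1×, 2× or 4× GI50. After 48 or 72 h they were lysed in CHAPS buffer with RNase inhibitor on ice for 30 min. Lysate (1000 cell-equivalents) went into a fluorescent TRAP reaction at 30 °C for 30 min. TPG units were taken against an internal standard, and inhibition was expressed relative to untreated cells.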

[37] = biological target: Telomerase reverse transcriptase (Homo sapiens) (UniProt O14746); assay: Inhibition of telomerase activity in human MDA-MB-231 cells using amplifour TS primer at 11 uM preincubated for 48 to 72 hrs followed by primer addition measured after 30 mins by fluorescence plate reader analysis relative to control; format: cell-based; procedure, shortened: as §3
[38] = Antiproliferative activity against human bone marrow cells after 72 hrs by WST-1 assay; format: cell-based, Bone marrow cell; procedure, shortened: as §5

Structure (SMILES) | ΔTm [1] | ΔTm [2] | ΔTm [4] | Activity [5] | Activity [7] | Activity [8] | inhibition [10] | GI50 [11] | inhibition [12] | ΔTm [13] | ΔTm [16] | GI50 [17] | inhibition [18] | GI50 [19] | Activity [20] | other results
N=C(N)c1ccc(/N=N/Nc2ccccc2C#Cc2ccc(F)cc2)cc1 | 5.12 °C | < 5 °C | < 5 °C | Active | Active | inactive | inactive | 7.4 µM | inactive | 2.7 °C | 8.8 °C | 6.2 µM | Active | 9.5 µM | inactive | viability at 72 h, 20 µM [3]: ≥ 75%; viability at 72 h, 20 µM [6]: ≥ 75%; inhibition [9]: 20%; inhibition [14]: inactive; inhibition [15]: 100%; inhibition [21]: 30%
N=C(N)c1ccc(/N=N/Nc2ccc(C(=N)N)cc2)cc1 [DIMINAZENE] | 11.7 °C | 16.6 °C | 6.8 °C | – | – | – | – | – | – | 24.1 °C | 18.3 °C | – | – | > 25 µM | – | Kd [22]: 1 µM; inhibition [23]: Active; Kd [24]: 0.001 µM; Selectivity ratio [25]: 1000; inhibition [26]: Active; Kd [27]: 0.001 µM; Selectivity ratio [28]: 1000; viability at 20 µM [29]: ≥ 75%; viability at 20 µM [30]: ≥ 75%; inhibition [31]: Active
N=C(N)c1ccc(/N=N/Nc2cccc(C#Cc3ccc(F)cc3)c2)cc1 | 5.67 °C | < 5 °C | < 5 °C | Active | Active | inactive | inactive | 5.3 µM | inactive | 6.9 °C | 8.6 °C | 5.5 µM | Active | 5 µM | inactive | GI50 at 72 h [32]: 8.3 µM; inhibition [33]: 40%; inhibition [34]: 67%; Activity [35]: Toxic; inhibition [36]: Dose-dependent effect; inhibition [37]: < 50%; GI50 at 72 h [38]: 5.6 µM
